Measured values pooled from the literature.
Protocols differ between the studies behind these lines.
Sample: plasma

| Structure (SMILES) | test system | conditions | measurement | value |
| --- | --- | --- | --- | --- |
| Cn1c(=O)oc2ccc(-c3ccc(C[C@@H](C#N)NC(=O)[C@@H]4CNCCCO4)cc3)cc21 | male human | oral, 15 mg, single dose, healthy volunteers | AUC | 4.17 µM·h |
| CCc1nc2c(C)cc(N3CCN(CC(=O)N4CC(O)C4)CC3)cn2c1N(C)c1nc(-c2ccc(F)cc2)c(C#N)s1 | human | oral, 20 mg, single dose, fed, healthy volunteers | AUC(0-inf) | 500 ng·h/mL |
| CC(C)n1cc(C#N)c2cc(-n3cc(C(=O)O)cn3)ccc21 | human | oral, 100 mg, single dose, fasted, healthy volunteers | AUC(0-inf) | 19600 ng·h/mL |
| COc1cc(C(=O)NC2CCN(C)CC2)c(F)cc1Nc1ncc(C(F)(F)F)c(Oc2cccc3c2C(=O)N(C)C3)n1 | human | oral, 50 mg, multiple doses, once daily, steady state, patients | AUC | 4.89 µM·h |
| COc1ccc([C@@H]2CN(C(=O)[C@@H](O)CO)C[C@@]2(C)[C@@H](C)O)cc1OC1CN(c2ccc(C)cn2)C1 | human | oral, 10 mg, single dose, healthy volunteers | AUC(0-t) | 2750 ng·h/mL |
| CC(C)(O)c1ccccc1-c1ccc2[nH]c(/C=C/c3ccc(C(F)(F)F)cc3)nc2c1 | male human | oral, 225 mg, single dose, fasted, healthy volunteers | AUC(0-t) | 27900 ng·h/mL |
| COCCOc1cnc2ccn([C@H](C)c3nnc4c(F)cc(-c5cnn(C)c5)cn34)c(=O)c2c1 | human | oral, 400 mg, multiple doses, once daily, patients | AUC(0-t) | 49600 ng·h/mL |
| Cn1cc(-c2ccc(S(=O)(=O)[C@@H]3C[C@@H](C(=O)NC4(C#N)CC4)N(C(=O)C4(C(F)(F)F)CC4)C3)c(C(F)(F)F)c2)cn1 | human | oral, 300 mg, single dose, fasted, healthy volunteers | AUC(0-inf) | 21000 ng·h/mL |
| Cc1ccc(C(=O)N(CCCN)[C@@H](c2oc3cc(Cl)ccc3c(=O)c2Cc2ccccc2)C(C)C)cc1 | human | intravenous, 5 mg/m², single dose, patients, infusion | AUC | 8960 ng·h/mL |
| CO[C@H]1CC[C@H](N2C(=O)CNc3ncc(-c4ccc(C(C)(C)O)nc4)nc32)CC1 | human | oral, 60 mg, multiple doses, patients | AUC(0-t) | 2950 ng·h/mL |
| CS(=O)(=O)CCC#N | human | oral, 100 mg, multiple doses, once daily | AUC | 70300 ng·h/mL |
